Screening results as filed in PubChem BioAssay.
Arr AP2 block: inhibitors of beta-arrestin/AP2 binding, primary screen, biochemical, GPCR trafficking, flow cytometry; beta-arrestin 1 C-terminal peptide binding to AP2 beta2-adaptin appendage (human); FITC-arrestin peptide / GST-AP2 beads; AP2 beta2 appendage carries R879A mutation; inhibition, % at 10 µM; 340,000 compounds, 0.31% hits; AID 504490, 2011;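 active means inhibition above a set limit, near 3 SD of compounds lacking own fluorescence, cut at about 54% in these data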;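 further: plate controls were DMSO wells for no effect and 5 µM unlabelled arrestin peptide for full effect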
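Assay system: GST-AP2 R879A bound to glutathione beads, E. coli-expressed; Medium: PBS with 0.05% Tween 20 and 0.1% BSA; Also added: fluorescein-tagged arrestin peptide at 50 nM final; Timing: 12 min plus 1 h, RT; Measured by: flow cytometry, FL1 (488/535 nm); Evaluation: percent drop in bead-associated FITC signal.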
T cell HTS: modulators of CD8 T cell-vesicle binding, primary screen, mouse 2C CD8+ T cells, flow cytometry; 2C CD8+ T cell-vesicle binding; active compounds read low; response (vesicle binding), % at 7 µM; 330,000 compounds, 0.068% hits; AID 2052, 2009;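 active means response, share of CD8 T cells binding vesicles, and their 90th percentile fluorescence all below set limits, cut at about 80% in these data, passing the limit was not always enough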;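 further: values below 100% mean blocked vesicle binding to the CD8+ T cells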
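Material: murine 2C transgenic CD8+ T lymphocytes / Also added: QL9-peptide-loaded Drosophila micro-vesicles bearing Ld, ICAM-1 and B7-1 / Schedule: binding step 1.5 h, 37 °C, antibody labelling 20 min, ice / Signal: flow cytometry, PE anti-B7-1 (FL2) versus Alexa647 anti-CD8 (FL8), PFA-fixed / Evaluation: percent CD8+ FL2 mean versus row control / Benchmarks: naked versus QL9-loaded vesicles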
DSG3 Ab inh: inhibitors of pemphigus antibody binding to DSG3, primary screen, biochemical, bead-based, flow cytometry, scFv-GFP | Desmoglein-3 (Homo sapiens), P32926 | DSG3-coupled beads, scFv-anti-DSG3-GFP binding; active compounds read low | binding (percent of control), % at 10 µM | 310,000 compounds, 0.48% hits | AID 588358, 2011;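 active means binding more than 3 SD below its plate's average and above zero; inconclusive means below that plate limit but binding exactly zero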;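 further: hits lower antibody fragment binding to DSG3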
LANA-H2B inh: blockers of LANA interaction with H2A/H2B – biochemical, FP readout, HTS, primary screen; inhibition, % (no concentration beside the values); cell-free LANA-H2A/H2B peptide, fluorescence polarization; Protein LANA1 (Human herpesvirus 8 type P (isolate GK18)), Q9QR71; 320,000 compounds, 0.6% hits; in the data active means inhibition mostly above about 10%, no sharp cut-off; inactive means mostly below about 6.7%
Target sequence (Q9QR71 whole entry, looked up): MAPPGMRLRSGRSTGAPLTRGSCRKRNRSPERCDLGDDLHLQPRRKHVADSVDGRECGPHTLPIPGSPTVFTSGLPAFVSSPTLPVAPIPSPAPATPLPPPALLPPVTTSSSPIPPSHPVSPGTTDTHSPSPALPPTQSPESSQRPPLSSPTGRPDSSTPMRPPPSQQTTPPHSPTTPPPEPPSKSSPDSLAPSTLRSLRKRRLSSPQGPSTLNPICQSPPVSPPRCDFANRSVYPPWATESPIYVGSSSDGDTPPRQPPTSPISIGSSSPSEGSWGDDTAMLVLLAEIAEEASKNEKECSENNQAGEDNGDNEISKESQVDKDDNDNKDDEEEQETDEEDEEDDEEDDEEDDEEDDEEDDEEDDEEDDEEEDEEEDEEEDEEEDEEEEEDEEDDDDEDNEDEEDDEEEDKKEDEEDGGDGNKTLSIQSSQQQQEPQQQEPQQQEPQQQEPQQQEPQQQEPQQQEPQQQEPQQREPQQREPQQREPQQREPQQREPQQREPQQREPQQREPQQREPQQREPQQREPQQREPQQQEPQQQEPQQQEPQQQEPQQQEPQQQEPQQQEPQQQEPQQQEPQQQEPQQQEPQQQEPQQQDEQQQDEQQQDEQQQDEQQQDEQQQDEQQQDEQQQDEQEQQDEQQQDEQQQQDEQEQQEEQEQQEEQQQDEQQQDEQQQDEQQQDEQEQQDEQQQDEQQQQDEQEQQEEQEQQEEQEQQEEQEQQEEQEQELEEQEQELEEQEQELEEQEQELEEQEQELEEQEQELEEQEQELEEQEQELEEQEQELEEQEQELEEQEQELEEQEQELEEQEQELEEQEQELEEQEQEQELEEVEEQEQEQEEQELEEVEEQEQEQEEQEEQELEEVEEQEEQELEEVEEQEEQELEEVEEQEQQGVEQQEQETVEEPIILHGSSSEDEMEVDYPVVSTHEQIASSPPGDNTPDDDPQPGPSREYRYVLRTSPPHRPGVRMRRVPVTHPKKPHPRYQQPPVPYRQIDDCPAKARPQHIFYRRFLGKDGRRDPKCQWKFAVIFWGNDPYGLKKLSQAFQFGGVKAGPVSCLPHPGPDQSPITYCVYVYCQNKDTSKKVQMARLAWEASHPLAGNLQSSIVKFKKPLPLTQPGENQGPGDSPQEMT
GASC-1 inh: inhibitors of GASC-1 histone demethylase, primary screen, biochemical, fluorescence, DELFIA europium; GST-JMJD2C(1-420) H3K9me3 demethylation; AID 2099, 2009; 330,000 compounds, 0.069% hits; inhibition, % at 2.35 µM;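 active means more than half of a compound's replicate wells show inhibition beyond 50%, single wells judged on their own value; inconclusive means some, but no more than half, of replicates pass 50% inhibition; inactive means no replicate passes 50% inhibition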;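 further: signal counts dimethyl H3K9 product captured on neutravidin plate; 0% = median of DMSO wells and 100% = 0.3 times that DMSO median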
HDAC3 inhib: HDAC3 deacetylase inhibitors, primary screen, biochemical, fluorescence, cell-free homogeneous. Histone deacetylase 3 (Homo sapiens), O15379. recombinant HDAC3, fluorogenic peptide/trypsin coupled. 320,000 compounds, 0.15% hits. inhibition, % at 8.3 µM; in the data active means inhibition above about 26%, passing the limit was not always enough; inconclusive means no clear call, values can overlap the other calls
The depositor's hits bear a star; i = inactive; ? = inconclusive; / = no result shown; ! = not active in a repeat. Hits are enriched below; roughly 1.6% of the tested compounds scored in any of these assays.

SMILES	Arr AP2 block	T cell HTS	DSG3 Ab inh	LANA-H2B inh	GASC-1 inh	HDAC3 inhib
CC12COC3(C(=O)Nc4ccc5ccccc5c4)CC1CCC32C (stereo not drawn)	9	210	82	32*	-2	3
COc1cccc(Cn2cc(C)cc(NC(=O)NCc3ccccc3)c2=O)c1	-13	174	109	23*	2	2
CCC(=O)N/N=C/c1ccc(-c2ccc([N+](=O)[O-])cc2)o1	32	606	102	4	2	5
Cc1ccc(NC(=O)C2CC(=O)N(C(C)C)C2)cc1Cl (stereo not drawn)	7	314	113	4	-1	3
O=C(CS(=O)c1ccc(F)cc1)Nc1ccccc1Cl (stereo not drawn)	-7	181	112	13*	6	0
COc1ccc(NC(=O)c2cc(-c3ccccc3)nc3c2cnn3C(C)C)c(OC)c1	-3	199	106	-1	-8	0
NNC(=O)c1cc(NS(=O)(=O)c2cccs2)cc(NS(=O)(=O)c2cccs2)c1	1	453	89	2	-14	0
CSc1ccccc1C(=O)OCC(=O)Nc1c(C)n(C)n(-c2ccccc2)c1=O	/	/	100	/	/	/
O=C(Oc1ccc(OC(=O)C2CCC2)cc1)C1CCC1	14	661	100	3	8	-3
O=C1CN(C(=O)c2ccc(F)cc2)c2ccccc2N1	-10	26*	96	-1	5	-2
COCCN1CCN(C(=O)c2cc(COc3ccc(Cl)cc3OC)on2)CC1	8	896	101	-1	2	-7
Cc1ccccc1C(=O)Nc1ccnn1C1CCN(Cc2cnn(C(C)C)c2)CC1	3	804	98	17*	-10	-5
CC(C)CC(NC(=O)c1ccc(Cl)cc1)C(=O)O (stereo not drawn)	-3	342	98	1	0	5
CCC(=O)c1ccc(OCC(=O)N2CCN(c3ncccn3)CC2)cc1	1	451	104	1	18	-5
COc1ccc(C2CC(C)(c3ccc(OC)cc3OC)Nc3ccccc3N2)c(OC)c1 (stereo not drawn)	21	66*	130	8	30	3
CC(=O)Nc1ccccc1C(=O)C(=O)Nc1ccccc1	-1	219	82	4.6*	-6	-1
CCOc1ccccc1N(CC(=O)N1CCN(Cc2ccccc2)CC1)S(=O)(=O)c1ccccc1	/	/	99	/	/	/
CC(Sc1nnc(-c2ccncc2)n1C)C(=O)Nc1ccc(N2CCOCC2)cc1 (stereo not drawn)	-1	269	101	2	0	0
COc1ccccc1NS(=O)(=O)c1cc(N=N/C(C(=O)Nc2ccc(Cl)cc2)=C(/C)O)ccc1C	5	679	102	-2	0	-2
CCc1nnc(NC(=O)CSc2ccc(-c3ccc(-n4cccn4)cc3)nn2)s1	6	615	77*	2	-3	-4
CN(C)C(CNC(=O)c1ccc(C(F)(F)F)cc1)c1ccco1 (stereo not drawn)	10	273	110	3	-28	-3
C[C@@H]1C[C@H]2[C@@H]3CCC4=CC(=O)C=C[C@]4(C)[C@@]3(F)[C@@H](O)C[C@]2(C)[C@@]1(O)C(=O)COP(=O)(O)O	-1	333	103	47*!	-1	5
Cc1ccc(C2(C)NC(=O)N(CC(=O)NNC(=O)c3ccccc3F)C2=O)cc1 (stereo not drawn)	-14	479	101	21*	13	0
C[C@H]1COC(=O)[C@H](Cc2ccc(F)cc2)C/C=C\C[C@H](CC(=O)NCCO)C(=O)N1	-1	263	100	-6	23	0
O=C(NCc1cccs1)c1cnc2ccccn2c1=O	-1	345	100	9.8*	-3	1
SMILES	Arr AP2 block	T cell HTS	DSG3 Ab inh	LANA-H2B inh	GASC-1 inh	HDAC3 inhib
Cc1ccc(C)c(S(=O)(=O)Nc2ccc(C(=O)NCC(c3ccco3)N(C)C)cc2)c1 (stereo not drawn)	4	332	100	4	0	-5
CCCc1cnc(NCCNCC(O)COc2ccc(Cl)c(Cl)c2)nc1 (stereo not drawn)	32	98	110	0	0	-5
COc1ccccc1-n1c(SCC(=O)N(C)C)nnc1-c1ccco1	44	/	116	/	/	/
Cc1c(C(=O)OCC(=O)NCc2ccco2)oc2ccccc12	5	65*	/	-2	6	1
COc1cc(NC(=O)n2ncc3cc(Cl)ccc32)cc(OC)c1	6	448	86	6	3	6
Cc1n[nH]c(=O)c2c(NC(=O)CSc3nnc(-c4ccco4)n3C)oc(C)c12	9	246	111	92*	5	-2
CN1CCN(C(=O)CCN2C(=O)/C(=C/c3ccc(F)cc3)SC2=S)CC1	-1	388	110	12*	-31	0
CCOc1ccc(NS(=O)(=O)c2cc(C(=O)NCC3CCCO3)ccc2Cl)cc1 (stereo not drawn)	27	262	100	/	0	/
CC1(C)CC(NS(=O)(=O)c2ccc3ccccc3c2)CC(C)(C)N1	-16	182	33*	-1	-9	-2
Cc1cc(-c2nnc(SCC(=O)NC3CC3)n2C(C)C)cs1	-17	240	98	2	-1	0
CCOc1ccc(NC(=O)COC(=O)CCN2C(=O)C3CC=CCC3C2=O)cc1OCC (stereo not drawn)	16	i	95	40*	9	-6
O=C(O)c1cccc(-n2sc3ccccc3c2=O)c1	8	731	61*	2	1	?
O=C(CN(c1ccc(Cl)cc1)S(=O)(=O)c1ccc(Cl)c([N+](=O)[O-])c1)NCCc1ccc(F)cc1	10	274	45*	3	-3	4
O=C(O)CP(=O)(O)O	17	101	/	7.2*	-6	-11
Cc1ccc(S(=O)(=O)N2CCN(C(=O)C3CC3C)CC2)c(C)c1 (stereo not drawn)	-11	638	?	0	-5	4
O=C(c1ccccc1)c1cc2ccc(O)cc2oc1=O	3	395	101	41*	-1	0
CCOc1ccc(C(=O)CN2C(=O)NC3(CCCc4ccccc43)C2=O)cc1 (stereo not drawn)	/	/	113	/	/	/
